According to ChEMBL document CHEMBL4396885, “Thioether-based 2-aminobenzamide derivatives: Novel HDAC inhibitors with potent in vitro and in vivo antitumor activity” (Eur J Med Chem, 2019):

Experiments:
HCT-116 [1] = assay: Antiproliferative activity against human HCT116 cells assessed as growth inhibition at 2 uM after 72 hrs by CCK-8 assay relative to control; format: functional; details: HCT-116, 72 h, read-out: GI
[2] = Volume of distribution at steady state n ICR mouse at 4 mg/kg, iv after 0.08 to 24 hrs by LC-MS/MS analysis; format: ADME, organism-based; details: in vivo, read-out: Vdss
Procedure, shortened: (§1)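 Male ICR mice (29.7~37.4 g), single iv dose 4 mg/kg in DMSO:40% SBE-β-CD 20:80 (v/v). Retro-orbital blood at 0.08–24 h into EDTA-K2 tubes; plasma protein-precipitated with acetonitrile containing internal standards, analysed by LC-MS/MS; n=3 per time point; noncompartmental analysis.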

A549 [3] = assay: Induction of apoptosis in human A549 cells assessed as late apoptotic cells at 1 uM after 48 hrs by Annexin V-FITC/propidium iodide staining based flow cytometry (reference value: 0.637%); format: functional
Procedure, shortened: (§2)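 A549 seeded 4×10⁶ cells/well, dosed after 12 h with compound at various concentrations, harvested after 48 h. Resuspended in annexin-binding buffer, stained with Annexin V-FITC and propidium iodide for 15 min in the dark, analysed by flow cytometry; means of three separate experiments.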

[4] = molecular target: T1, Protein deacetylase HDAC6 (Homo sapiens, UniProt Q9UBN7); assay: Inhibition of recombinant human His tagged HDAC6 expressed in baculovirus infected insect cells assessed as decrease in deacetylation of FLUOR DE LYS SIRT1 substrate by measuring decrease in fluorescence preincubated for 10 mins followed by substrate addition and measured after 30 mins by fluorescence based assay
T1 sequence (Q9UBN7 whole entry): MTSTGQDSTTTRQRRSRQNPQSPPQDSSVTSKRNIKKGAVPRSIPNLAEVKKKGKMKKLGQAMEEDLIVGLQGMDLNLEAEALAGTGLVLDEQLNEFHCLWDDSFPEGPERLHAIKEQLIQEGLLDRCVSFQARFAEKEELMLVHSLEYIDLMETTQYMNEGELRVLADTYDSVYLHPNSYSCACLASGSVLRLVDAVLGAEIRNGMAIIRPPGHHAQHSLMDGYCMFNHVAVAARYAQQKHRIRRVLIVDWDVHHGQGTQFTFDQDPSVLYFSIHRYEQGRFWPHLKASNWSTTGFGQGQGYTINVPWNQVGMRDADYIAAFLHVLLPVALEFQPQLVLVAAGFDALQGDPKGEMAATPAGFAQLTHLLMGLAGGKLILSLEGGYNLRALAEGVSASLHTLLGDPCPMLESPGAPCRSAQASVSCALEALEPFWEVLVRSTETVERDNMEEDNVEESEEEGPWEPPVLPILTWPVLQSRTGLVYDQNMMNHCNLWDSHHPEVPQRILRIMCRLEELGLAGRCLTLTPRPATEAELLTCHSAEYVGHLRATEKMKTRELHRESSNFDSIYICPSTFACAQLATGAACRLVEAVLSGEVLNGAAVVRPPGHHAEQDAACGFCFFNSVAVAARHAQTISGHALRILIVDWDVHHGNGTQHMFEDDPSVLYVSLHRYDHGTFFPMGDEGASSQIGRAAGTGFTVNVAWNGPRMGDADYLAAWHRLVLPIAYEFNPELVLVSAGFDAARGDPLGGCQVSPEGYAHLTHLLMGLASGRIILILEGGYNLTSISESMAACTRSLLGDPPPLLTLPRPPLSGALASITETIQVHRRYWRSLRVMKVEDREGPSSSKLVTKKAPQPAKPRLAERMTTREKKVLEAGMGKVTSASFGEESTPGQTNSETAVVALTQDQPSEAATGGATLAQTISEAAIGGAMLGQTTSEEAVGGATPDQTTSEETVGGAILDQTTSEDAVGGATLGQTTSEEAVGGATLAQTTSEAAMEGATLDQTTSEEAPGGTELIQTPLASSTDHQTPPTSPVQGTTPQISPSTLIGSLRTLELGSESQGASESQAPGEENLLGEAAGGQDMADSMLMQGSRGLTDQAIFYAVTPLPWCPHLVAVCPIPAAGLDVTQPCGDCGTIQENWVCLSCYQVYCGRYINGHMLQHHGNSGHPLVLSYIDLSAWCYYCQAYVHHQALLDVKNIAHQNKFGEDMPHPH

A549 [5] = assay: Antiproliferative activity against human A549 cells assessed as growth inhibition at 8 uM after 72 hrs by CCK-8 assay relative to control; format: functional; details: A549, 72 h, read-out: GI
A549 [6] = assay: Induction of apoptosis in human A549 cells assessed as viable cells at 0.5 uM after 48 hrs by Annexin V-FITC/propidium iodide staining based flow cytometry (reference value: 98%); format: functional; details: A549, 48 h, read-out: Activity; procedure, shortened: as §2
HCT-116 [7] = assay: Antiproliferative activity against human HCT116 cells assessed as growth inhibition at 8 uM after 72 hrs by CCK-8 assay relative to control; format: functional; details: HCT-116, 72 h, read-out: GI
A549 [8] = assay: Induction of apoptosis in human A549 cells assessed as early apoptotic cells at 0.5 uM after 48 hrs by Annexin V-FITC/propidium iodide staining based flow cytometry (reference value: 1.19%); format: functional; procedure, shortened: as §2
A549 [9] = assay: Induction of apoptosis in human A549 cells assessed as viable cells at 1 uM after 48 hrs by Annexin V-FITC/propidium iodide staining based flow cytometry (reference value: 98%); format: functional; details: A549, 48 h, read-out: Activity; procedure, shortened: as §2
[10] = Clearance in ICR mouse at 4 mg/kg, iv after 0.08 to 24 hrs by LC-MS/MS analysis; format: ADME, organism-based; details: in vivo; procedure, shortened: as §1
A549 [11] = assay: Induction of apoptosis in human A549 cells after 48 hrs by Annexin V-FITC/propidium iodide staining based flow cytometry; format: functional, cell-based; procedure, shortened: as §2
A549 [12] = assay: Antitumor activity against human A549 cells xenografted in Balb/c nude mouse assessed as tumor growth inhibition at 25 mg/kg, ip administered twice per day for 21 days relative to control; format: functional; details: 504 h, read-out: TGI
Procedure, shortened: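 Female BALB/c nude mice, 5–6 weeks, implanted s.c. in right axilla with 3×10⁶ A549 cells; randomized at ~95 mm³ tumor volume, 4 per group. Dosed ip 25 mg/kg twice daily for 21 days; vehicle controls got DMA & 5% Solutol HS-15 (5:95). Tumor size (V=length×width²/2) and body weight measured every 3 days; TGI from volume change relative to control.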

A549 [13] = assay: Cell cycle arrest in human A549 cells assessed as accumulation of cells at S phase at 0.5 uM after 48 hrs by propidium iodide staining-based flow cytometry (reference value: 12.83%); format: functional
A549 [14] = assay: Cell cycle arrest in human A549 cells assessed as accumulation of cells at G2/M phase at 2 uM after 48 hrs by propidium iodide staining-based flow cytometry (reference value: 13.62%); format: functional
HeLa = assay: Antiproliferative activity against human HeLa cells assessed as growth inhibition at 2 uM after 72 hrs by CCK-8 assay relative to control; format: functional; details: read-out: GI
A549 [15] = assay: Inhibition of colony formation in human A549 cells incubated for 10 to 14 days by crystal violet staining based assay; format: functional, cell-based
Procedure, shortened: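 A549 seeded 3000 cells/well, treated after 12 h at 0.5, 1 and 2 µM, grown 10–14 days, fixed in 4% paraformaldehyde for 15 min and stained with 0.1% crystal violet.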

A549 [16] = assay: Cell cycle arrest in human A549 cells assessed as accumulation of cells at G0/G1 phase at 2 uM after 48 hrs by propidium iodide staining-based flow cytometry (reference value: 73.35%); format: functional

Row | Structure (SMILES) | inhibition of growth at 2 µM (HCT-116 [1]) [%] | Vd [2] [L/kg] | Activity (A549 [3]) [%] | IC50 [4] [µM] | inhibition of growth at 8 µM (A549 [5]) [%] | viability at 0.5 µM (A549 [6]) [%] | inhibition of growth at 8 µM (HCT-116 [7]) [%] | Activity (A549 [8]) [%] | viability at 1 µM (A549 [9]) [%] | clearance [10] [mL/min/kg] | Activity (A549 [11]) | inhibition in vivo at 25 mg/kg (A549 [12]) [%] | Activity (A549 [13]) [%] | Activity (A549 [14]) [%] | inhibition of growth at 2 µM (HeLa) [%] | inhibition (A549 [15]) | Activity (A549 [16]) [%]
1 | COc1ccc(SCc2ccc(C(=O)Nc3ccccc3N)cc2)cc1 | 73.3 | 1.74 | 10.8 | > 32 | 70.7 | 66 | 90.1 | 5.21 | 67.9 | 90.1 | Dose-dependent effect | 57.9 | 17.55 | 48.06 | 35 | Dose-dependent effect | 39.3
2 | CCc1ccc(SCc2ccc(C(=O)Nc3ccccc3N)cc2)cc1 | 40.7 | 3.46 | 14.6 | > 32 | 91.4 | 80.8 | 79.1 | 11 | 70.4 | 76.3 | Dose-dependent effect | 62.7 | 12.56 | 66.48 | 30.8 | Dose-dependent effect | 24
